Measured values published in ChEMBL document CHEMBL1157151, “Design and synthesis of N-(3,5-difluoro-4-hydroxyphenyl)benzenesulfonamides as aldose reductase inhibitors” (Bioorg Med Chem, 2008).

How the values were obtained:
[1] = molecular target: Aldo-keto reductase family 1 member B1 (Rattus norvegicus, UniProt P07943); assay: Inhibition of aldose reductase in rat lenses
In short: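 Activity read spectrophotometrically as NADPH oxidation. Five concentrations; IC50 by least-squares fit of linear portion of log(dose)–response curve; triplicate.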

[2] = Antioxidant activity assessed as inhibition of DOPC liposomes; type: functional
In short: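 Unilamellar DOPC liposomes (final 0.8 mM) in 20 mM phosphate buffer pH 7.4 incubated with test compound (10–300 µM) and AAPH initiator (final 10 mM), 50 °C, 80 min. Lipid hydroperoxides extracted with CHCl₃/MeOH (2:1) containing BHT, measured by thiocyanate method at 500 nm against cumene hydroperoxide calibration. IC50 by least-squares fit of linear part of semilog % inhibition plot; triplicate.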

[3] = DPPH radical scavenging activity; type: functional
In short: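 Compound in ethanol mixed with ethanolic DPPH; final 0.2–0.0125 mM compound, 0.2 mM DPPH. Absorbance loss at 517 nm followed. IC50 from nine concentrations at 270 min steady state; EC50 = IC50/[DPPH]. Initial rate from linear absorbance decrease over first 30 s at equimolar 0.2 mM. Triplicate.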

Jejunum [4] = assay: Ratio of permeability from serosal to mucosal over mucosal to serosal side of the Wistar rat jejunum
Jejunum [5] = assay: Apparent permeability from serosal to mucosal side in Wistar rat jejunum; type: functional, tissue-based
In short: (§1)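 Jejunum from starved male Wistar rats (250–320 g), 1 cm² exposed, in side-by-side diffusion chambers; 25 min preincubation. Donor: 0.479 mM compound, 10 µM fluorescein paracellular marker, glucose or mannitol in Ringer buffer, applied mucosal (M–S) or serosal (S–M). Acceptor sampled every 25 min to 175 min. Viability checked by PD, Isc, TEER. HPLC-UV 220 nm, fluorescein by fluorescence. Papp calculated.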

Jejunum [6] = assay: Apparent permeability from mucosal to serosal side in Wistar rat jejunum; type: functional, tissue-based; in short: as §1

Row | IC50 [1] [µM] | Structure (SMILES) | IC50 [2] [µM] | IC50 [3] [µM] | Ratio (Jejunum [4]) | permeability (Jejunum [5]) [×10⁻⁶ cm/s] | permeability (Jejunum [6]) [×10⁻⁶ cm/s]
1 | 15.5 | COc1ccc(S(=O)(=O)Nc2cc(F)c(O)c(F)c2)cc1 |  |  |  |  | 
2 | 14.1 | Nc1ccc(S(=O)(=O)Nc2cc(F)c(O)c(F)c2)cc1 |  |  |  |  | 

More lines, now with the values behind:

Row | Structure (SMILES) | IC50 [1] [µM] | IC50 [2] [µM] | IC50 [3] [µM] | Ratio (Jejunum [4]) | permeability (Jejunum [5]) [×10⁻⁶ cm/s] | permeability (Jejunum [6]) [×10⁻⁶ cm/s]
3 | Cc1c(C)c2c(c(C)c1O)CCC(C)(C(=O)O)O2 (centres undefined) [TROLOX] |  | 93.5 | 37 |  |  | 
4 | O=[N+]([O-])c1ccc(S(=O)(=O)Nc2cc(F)c(O)c(F)c2)cc1 | 44.4 |  |  |  |  | 
5 | O=S(=O)(Nc1cc(F)c(O)c(F)c1)c1ccccc1 | 32.9 | 95.9 | 49 | 0.46 | 2.91 | 6.34
6 | CC(/C=C1\SC(=S)N(CC(=O)O)C1=O)=C\c1ccccc1 |  |  |  | 2.5 | 10.9 | 4.34
